Converted amounts (≈) assume the structure as drawn. Values belong to the compound of their own block, whether it stands above or below them.
Tests used:
SAOS-2 = experiment: In vitro inhibitory effect measured against human osteosarcoma SAOS-2 tumor cells; format: functional, cell-based
Procedure, shortened: (§1)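 Cells seeded at 1 × 10^4 cells/mL in RPMI 1640 with 10% heat-inactivated FBS and 50 μg/mL kanamycin. Cultured 72 h at 37 °C in a CO2 incubator with a range of compound concentrations. Viability read by MTT colorimetric assay at OD 570 nm against untreated control wells. IC50 is the μg/mL concentration giving 50% growth inhibition; representative of three separate experiments.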

SK-ES1 = experiment: In vitro inhibitory effect measured against human osteosarcoma SK-ES-1 tumor cells; format: functional, cell-based; procedure, shortened: as §1
QG-56 [1] = experiment: In vitro inhibitory effect measured against human lung suamous-cell carcinoma QG-56 tumor cells at 100 ug/mL; format: functional
Procedure, shortened: (§2)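 MTT viability assay after 72 h exposure at 37 °C in a CO2 incubator. Cells at 1 × 10^4 cells/mL in RPMI 1640 with 10% heat-inactivated FBS and 50 μg/mL kanamycin. Percent inhibition = [1 − OD570 of sample/OD570 of untreated control] × 100. Representative of three separate experiments.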

HOS [2] = experiment: In vitro inhibitory effect measured against human osteosarcoma HOS tumor cells at 100 ug/mL; format: functional; procedure, shortened: as §2
HT-1080 = experiment: In vitro inhibitory effect measured against human fibrosarcoma HT1080 tumor cells; format: functional, cell-based; procedure, shortened: as §1
KHOS-321H = experiment: In vitro inhibitory effect measured against human osteosarcoma KHOS-321H tumor cells; format: functional, cell-based; procedure, shortened: as §1
NCC = experiment: In vitro inhibitory effect measured against human renal cell carcinoma NCC-nu tumor cells; format: functional, cell-based; procedure, shortened: as §1
NUGC-4 [3] = experiment: In vitro inhibitory effect measured against human stomach adenocarcinoma NUGC-4 tumor cells at 100 ug/mL; format: functional; procedure, shortened: as §2
OST [4] = experiment: In vitro inhibitory effect measured against human osteosarcoma OST tumor cells at 100 ug/mL; format: functional; procedure, shortened: as §2
PC-13 [5] = experiment: In vitro inhibitory effect measured against human lung large-cell carcinoma PC-13 tumor cells at 100 ug/mL; format: functional; procedure, shortened: as §2
U2OS [6] = experiment: In vitro inhibitory effect measured against human osteosarcoma U20-S tumor cells at 100 ug/mL; format: functional; procedure, shortened: as §2
PC-3 [7] = experiment: In vitro inhibitory effect measured against human lung adenocarcinoma PC-3 tumor cells at 100 ug/mL; format: functional; procedure, shortened: as §2
PC-8 = experiment: In vitro inhibitory effect measured against human lung adenocarcinoma PC-8 tumor cells; format: functional, cell-based; procedure, shortened: as §1
PC-9 = experiment: In vitro inhibitory effect measured against human lung adenocarcinoma PC-9 tumor cells; format: functional, cell-based; procedure, shortened: as §1
MFH-ST [8] = experiment: In vitro inhibitory effect measured against human malignant fibrous histiocytoma MFH-ST tumor cells at 100 ug/mL; format: functional; procedure, shortened: as §2
MG-63 [9] = experiment: In vitro inhibitory effect measured against human osteosarcoma MG-63 tumor cells at 100 ug/mL; format: functional; procedure, shortened: as §2
MKN-28 = experiment: In vitro inhibitory effect measured against human stomach adenocarcinoma MKN-28 tumor cells; format: functional, cell-based; procedure, shortened: as §1
HOS-TE85 = experiment: In vitro inhibitory effect measured against human osteosarcoma MNNG-HOS tumor cells; format: functional, cell-based; procedure, shortened: as §1
ST-KM-1 [10] = experiment: In vitro inhibitory effect measured against human stomach adenocarcinoma ST-KM tumor cells at 100 ug/mL; format: functional; procedure, shortened: as §2
ST-KM-1 [11] = experiment: In vitro inhibitory effect measured against human stomach adenocarcinoma ST-KM tumor cells; format: functional, cell-based; procedure, shortened: as §1
T-24 = experiment: In vitro inhibitory effect measured against human bladder transitional cell carcinoma T-24 tumor cells; format: functional, cell-based; procedure, shortened: as §1
QG-56 [12] = experiment: In vitro inhibitory effect measured against human lung suamous-cell carcinoma QG-56 tumor cells; format: functional, cell-based; procedure, shortened: as §1
HOS [13] = experiment: In vitro inhibitory effect measured against human osteosarcoma HOS tumor cells; format: functional, cell-based; procedure, shortened: as §1
NUGC-4 [14] = experiment: In vitro inhibitory effect measured against human stomach adenocarcinoma NUGC-4 tumor cells; format: functional, cell-based; procedure, shortened: as §1
PC-13 [15] = experiment: In vitro inhibitory effect measured against human lung large-cell carcinoma PC-13 tumor cells; format: functional, cell-based; procedure, shortened: as §1
U2OS [16] = experiment: In vitro inhibitory effect measured against human osteosarcoma U20-S tumor cells; format: functional, cell-based; procedure, shortened: as §1
PC-3 [17] = experiment: In vitro inhibitory effect measured against human lung adenocarcinoma PC-3 tumor cells; format: functional, cell-based; procedure, shortened: as §1
PC-6 = experiment: In vitro inhibitory effect measured against human lung small-cell carcinoma PC-6 tumor cells; format: functional, cell-based; procedure, shortened: as §1
MFH-ST [18] = experiment: In vitro inhibitory effect measured against human malignant fibrous histiocytoma MFH-ST tumor cells; format: functional, cell-based; procedure, shortened: as §1
MG-63 [19] = experiment: In vitro inhibitory effect measured against human osteosarcoma MG-63 tumor cells; format: functional, cell-based; procedure, shortened: as §1
OST [20] = experiment: In vitro inhibitory effect measured against human osteosarcoma OST tumor cells; format: functional, cell-based; procedure, shortened: as §1

- IC50 (SAOS-2): 2.7 µg/mL (≈ 11.1 µM)
- IC50 (SK-ES1): 0.09 µg/mL (≈ 0.37 µM)
- IC50 (HT-1080): 0.13 µg/mL (≈ 0.534 µM)
- IC50 (KHOS-321H): 0.27 µg/mL (≈ 1.11 µM)
- IC50 (NCC): 0.13 µg/mL (≈ 0.534 µM)
- IC50 (PC-8): 0.28 µg/mL (≈ 1.15 µM)
- IC50 (PC-9): 1.6 µg/mL (≈ 6.58 µM)
- IC50 (MKN-28): 4.5 µg/mL (≈ 18.5 µM)
- IC50 (HOS-TE85): 2.6 µg/mL (≈ 10.7 µM)
SMILES: Nc1ccn([C@@H]2O[C@H](CO)[C@@H](O)[C@@H]2O)c(=O)n1 [CYTARABINE]
- inhibition at 100 µg/mL (QG-56 [1]): 24.4%
- inhibition at 100 µg/mL (HOS [2]): 45.4%
- inhibition at 100 µg/mL (NUGC-4 [3]): 49.9%
- inhibition at 100 µg/mL (OST [4]): 48%
- inhibition at 100 µg/mL (PC-13 [5]): 40%
- inhibition at 100 µg/mL (U2OS [6]): 43.9%
- inhibition at 100 µg/mL (PC-3 [7]): 46.2%
- inhibition at 100 µg/mL (MFH-ST [8]): 47.9%
- inhibition at 100 µg/mL (MG-63 [9]): 29.5%
- inhibition at 100 µg/mL (ST-KM-1 [10]): 48.6%

- IC50 (SAOS-2): 2.8 µg/mL (≈ 10.4 µM)
- IC50 (SK-ES1): 1.1 µg/mL (≈ 4.1 µM)
- IC50 (ST-KM-1 [11]): 1.1 µg/mL (≈ 4.1 µM)
- IC50 (T-24): 0.56 µg/mL (≈ 2.09 µM)
- IC50 (QG-56 [12]): 5.4 µg/mL (≈ 20.1 µM)
- IC50 (HOS [13]): 9.4 µg/mL (≈ 35 µM)
- IC50 (HT-1080): 1.6 µg/mL (≈ 5.96 µM)
- IC50 (KHOS-321H): 0.62 µg/mL (≈ 2.31 µM)
- IC50 (NCC): 1.8 µg/mL (≈ 6.71 µM)
- IC50 (NUGC-4 [14]): 1.4 µg/mL (≈ 5.22 µM)
- IC50 (PC-13 [15]): 18 µg/mL (≈ 67.1 µM)
- IC50 (U2OS [16]): 14 µg/mL (≈ 52.2 µM)
- IC50 (PC-3 [17]): 18 µg/mL (≈ 67.1 µM)
- IC50 (PC-6): 18 µg/mL (≈ 67.1 µM)
- IC50 (PC-8): 1.2 µg/mL (≈ 4.47 µM)
- IC50 (PC-9): 1 µg/mL (≈ 3.73 µM)
- IC50 (MFH-ST [18]): 14 µg/mL (≈ 52.2 µM)
- IC50 (MG-63 [19]): 30 µg/mL (≈ 112 µM)
- IC50 (MKN-28): 2.2 µg/mL (≈ 8.2 µM)
- IC50 (HOS-TE85): 1.5 µg/mL (≈ 5.59 µM)
- IC50 (OST [20]): 6.4 µg/mL (≈ 23.9 µM)
SMILES: [N-]=[N+]=N[C@H]1[C@H](O)[C@@H](CO)O[C@H]1n1ccc(N)nc1=O [CYTARAZID]

From ChEMBL document CHEMBL1125651, “Nucleosides and nucleotides. 95. Improved synthesis of 1-(2-azido-2-deoxy-beta-D-arabinofuranosyl)cytosine (cytarazid) and -thymine. Inhibitory spectrum of cytarazid on the growth of various human tumor cells in vitro” (J Med Chem, 1991)
